In ChEMBL document CHEMBL4689842, “EUbOPEN Chemogenomics Library wave 1” (2021):

System: HEK-293T
Experiment: Multiplex assay against HEK293T;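 as to Population Tubulin-Different-Phenotype (%): share of the cells with healthy nuclei that show this phenotype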
Format: toxicity, cell-based
Details: human
Method in brief: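 Cells were classed with CellPathfinder machine-learning gating, first as Hoechst high-intensity objects or normal cells, then (normal cells) as healthy, pyknosed or fragmented nuclei, and finally (pyknosed cells) as mitotic or apoptotic. Staining of live cells at seeding used Hoechst33342, BioTracker Green Microtubule Cytoskeleton Dye, MitoTracker Red and Annexin V Alexa Fluor 680, with imaging on a CQ1 microscope at 37°C and 5% CO2 after compound addition. Tubulin, mitochondrial-mass and membrane-permeability phenotypes are per cents of healthy-nucleus cells.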

[1] = 24 h, 1 µM, compound concentration 1 uM, replicate 2
[2] = 24 h, 10 µM, compound concentration 10 uM, replicate 1
[3] = 24 h, 10 µM, compound concentration 10 uM, replicate 2
[4] = 48 h, 1 µM, compound concentration 1 uM, replicate 1
[5] = 48 h, 1 µM, compound concentration 1 uM, replicate 2
[6] = 48 h, 10 µM, compound concentration 10 uM, replicate 1
[7] = 48 h, 10 µM, compound concentration 10 uM, replicate 2

SMILES: Cc1c(P(=S)(c2ccccc2)c2ccccc2)n2ccccc2[n+]1C/C=C/c1ccccc1.[Br-]
- Population Pyknosed Nuclei (%) [1]: 51%
- Population Tubulin-Different-Phenotype (%) [1]: 85%
- Total Cell Count [1]: 147
- Population Apoptotic (%) [2]: 52%
- Population Fragmented Nuclei (%) [2]: 36%
- Population Healthy Nuclei (%) [2]: 0%
- Population Hoechst High Intensity Objects (%) [2]: 21%
- Population Membrane Permeable-Phenotype (%) [2]: 0%
- Population Mitochondria Different-Phenotype (%) [2]: 100%
- Population Mitotic Cells (%) [2]: 47%
- Population Normal (%) [2]: 78%
- Population Pyknosed Nuclei (%) [2]: 62%
- Total Cell Count [2]: 389
- Population Apoptotic (%) [3]: 86%
- Population Fragmented Nuclei (%) [3]: 12%
- Population Healthy Nuclei (%) [3]: 14%
- Population Hoechst High Intensity Objects (%) [3]: 13%
- Population Membrane Permeable-Phenotype (%) [3]: 16%
- Population Mitochondria Different-Phenotype (%) [3]: 72%
- Population Mitotic Cells (%) [3]: 13%
- Population Normal (%) [3]: 86%
- Population Pyknosed Nuclei (%) [3]: 72%
- Population Tubulin-Different-Phenotype (%) [3]: 100%
- Total Cell Count [3]: 195
- Population Apoptotic (%) [4]: 69%
- Population Fragmented Nuclei (%) [4]: 24%
- Population Healthy Nuclei (%) [4]: 1%
- Population Hoechst High Intensity Objects (%) [4]: 22%
- Population Membrane Permeable-Phenotype (%) [4]: 0%
- Population Mitochondria Different-Phenotype (%) [4]: 0%
- Population Mitotic Cells (%) [4]: 30%
- Population Normal (%) [4]: 77%
- Population Pyknosed Nuclei (%) [4]: 73%
- Population Tubulin-Different-Phenotype (%) [4]: 66%
- Total Cell Count [4]: 209
- Population Apoptotic (%) [5]: 92%
- Population Fragmented Nuclei (%) [5]: 7%
- Population Healthy Nuclei (%) [5]: 57%
- Population Hoechst High Intensity Objects (%) [5]: 8%
- Population Membrane Permeable-Phenotype (%) [5]: 4%
- Population Mitochondria Different-Phenotype (%) [5]: 91%
- Population Mitotic Cells (%) [5]: 8%
- Population Normal (%) [5]: 91%
- Population Pyknosed Nuclei (%) [5]: 34%
- Population Tubulin-Different-Phenotype (%) [5]: 89%
- Total Cell Count [5]: 157
- Population Apoptotic (%) [6]: 65%
- Population Fragmented Nuclei (%) [6]: 45%
- Population Healthy Nuclei (%) [6]: 1%
- Population Hoechst High Intensity Objects (%) [6]: 22%
- Population Membrane Permeable-Phenotype (%) [6]: 0%
- Population Mitochondria Different-Phenotype (%) [6]: 100%
- Population Mitotic Cells (%) [6]: 34%
- Population Normal (%) [6]: 77%
- Population Pyknosed Nuclei (%) [6]: 53%
- Total Cell Count [6]: 379
- Population Apoptotic (%) [7]: 95%
- Population Fragmented Nuclei (%) [7]: 12%
- Population Healthy Nuclei (%) [7]: 27%
- Population Hoechst High Intensity Objects (%) [7]: 14%
- Population Membrane Permeable-Phenotype (%) [7]: 9%
- Population Mitochondria Different-Phenotype (%) [7]: 95%
- Population Mitotic Cells (%) [7]: 4%
- Population Normal (%) [7]: 85%
- Population Pyknosed Nuclei (%) [7]: 59%
- Population Tubulin-Different-Phenotype (%) [7]: 100%
- Total Cell Count [7]: 175
